Source: ChEMBL document CHEMBL1833805, “Histone deacetylase inhibitors from Burkholderia thailandensis” (2011)
The source made the active and inactive calls. The rule behind the calls is not given here.

Columns and labels:
NCI-H322M [1] = test: Cytotoxicity against human NCI-H322M cells after 6 days by MTT assay; type: functional; details: 144 h
CAKI-1 [2] = test: Ratio of FK228 TGI to compound TGI for human Caki1 cells; type: functional
RXF 393 [3] = test: Ratio of FK228 LC50 to compound LC50 for human RXF393 cells; type: functional
A498 [4] = test: Ratio of FK228 TGI to compound TGI for human A498 cells; type: functional
MDA-MB-435 = test: Antitumor activity against human MDA-MB-435 cells implanted subcutaneously in mouse assessed as inhibition of tumor cell growth at 1.6 to 2.4 mg/kg, ip administered on day 1 to 4 measured on day 5 by hollow fiber assay; type: functional
In short: (§1)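 Human tumour cell lines from a standard 12-line panel encapsulated in polyvinylidene fluoride hollow fibres (500,000 Da exclusion), implanted intraperitoneally or subcutaneously in mice; drug given IP at 2.4 and 1.6 mg/kg/dose on days 1–4; fibres retrieved and viable cell mass determined day 5; T/C versus vehicle-only injected controls.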

[5] = biological target: Histone deacetylase 1 (Homo sapiens) (UniProt Q13547); test: Inhibition of human HDAC1 assessed as deacetylated substrate level using RHKKAc as substrate by fluorometric analysis
Sequence of Histone deacetylase 1 (Homo sapiens) (Q13547 whole entry): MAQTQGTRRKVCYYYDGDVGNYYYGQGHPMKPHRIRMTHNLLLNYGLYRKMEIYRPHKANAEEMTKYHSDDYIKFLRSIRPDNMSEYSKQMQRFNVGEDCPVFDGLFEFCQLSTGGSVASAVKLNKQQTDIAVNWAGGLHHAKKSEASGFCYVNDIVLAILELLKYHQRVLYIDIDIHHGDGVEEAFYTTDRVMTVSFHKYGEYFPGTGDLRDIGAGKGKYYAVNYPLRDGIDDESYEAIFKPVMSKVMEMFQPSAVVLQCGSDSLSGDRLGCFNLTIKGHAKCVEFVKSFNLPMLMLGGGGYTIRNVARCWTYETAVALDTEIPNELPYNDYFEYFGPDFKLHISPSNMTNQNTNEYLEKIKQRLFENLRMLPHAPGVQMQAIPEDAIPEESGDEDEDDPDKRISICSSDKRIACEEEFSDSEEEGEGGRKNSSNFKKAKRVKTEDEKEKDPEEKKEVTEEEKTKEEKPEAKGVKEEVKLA
In short: (§2)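 Recombinant human HDAC1 or HDAC8 with fluorogenic p53 379–382 peptide RHKKAc as substrate. Compound tested at 10 doses in duplicate, 3-fold serial dilution from 20 µM. Substrate incubated with compound, then the mixture was digested with a developing mixture. Fluorescence read at 360 nm excitation / 460 nm emission, proportional to deacetylated substrate.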

MDA-MB-468 [6] = test: Ratio of FK228 TGI to compound TGI for human MDA-MB-468 cells; type: functional
RXF 393 [7] = test: Ratio of FK228 TGI to compound TGI for human RXF393 cells; type: functional
UO-31 [8] = test: Ratio of FK228 TGI to compound TGI for human UO31 cells; type: functional
COLO 205 [9] = test: Cytotoxicity against human COLO205 cells after 6 days by MTT assay; type: functional; details: COLO 205, 144 h
MDA-MB-231 [10] = test: Ratio of FK228 TGI to compound TGI for human MDA-MB-231 cells; type: functional
U-251 [11] = test: Ratio of FK228 TGI to compound TGI for human U251 cells; type: functional
[12] = biological target: Histone deacetylase 8 (Homo sapiens) (UniProt Q9BY41); test: Inhibition of human HDAC8 assessed as deacetylated substrate level using RHKKAc as substrate by fluorometric analysis; in short: as §2
Sequence of Histone deacetylase 8 (Homo sapiens) (Q9BY41 whole entry): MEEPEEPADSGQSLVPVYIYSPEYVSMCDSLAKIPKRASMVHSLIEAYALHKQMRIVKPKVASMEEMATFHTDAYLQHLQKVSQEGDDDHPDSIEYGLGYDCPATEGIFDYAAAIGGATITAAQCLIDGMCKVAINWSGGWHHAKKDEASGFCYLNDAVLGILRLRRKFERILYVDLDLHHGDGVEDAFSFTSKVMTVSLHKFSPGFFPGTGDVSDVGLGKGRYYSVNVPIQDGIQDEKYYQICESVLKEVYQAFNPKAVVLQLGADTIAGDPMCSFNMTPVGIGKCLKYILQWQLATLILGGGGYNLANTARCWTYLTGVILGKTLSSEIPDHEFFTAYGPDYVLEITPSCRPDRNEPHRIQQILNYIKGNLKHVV

SF-295 [13] = test: Cytotoxicity against human SF295 cells after 6 days by MTT assay; type: functional; details: SF-295, 144 h
SW-620 = test: Antitumor activity against human SW620 cells implanted subcutaneously in mouse assessed as inhibition of tumor cell growth at 1.6 to 2.4 mg/kg, ip administered on day 1 to 4 measured on day 5 by hollow fiber assay; type: functional; in short: as §1
ACHN [14] = test: Ratio of FK228 TGI to compound TGI for human ACHN cells; type: functional
U-251 [15] = test: Cytotoxicity against human U251 cells after 6 days by MTT assay; type: functional; details: U-251, 144 h
A498 [16] = test: Cytotoxicity against human A498 cells after 6 days by MTT assay; type: functional; details: A498, 144 h
COLO 205 [17] = test: Antitumor activity against human COLO205 cells implanted subcutaneously in mouse assessed as inhibition of tumor cell growth at 1.6 to 2.4 mg/kg, ip administered on day 1 to 4 measured on day 5 by hollow fiber assay; type: functional; in short: as §1
COLO 205 [18] = test: Ratio of FK228 LC50 to compound LC50 for human COLO205 cells; type: functional
U-251 [19] = test: Antitumor activity against human U251 cells implanted subcutaneously in mouse assessed as inhibition of tumor cell growth at 1.6 to 2.4 mg/kg, ip administered on day 1 to 4 measured on day 5 by hollow fiber assay; type: functional; in short: as §1
SN12C [20] = test: Cytotoxicity against human SN12C cells after 6 days by MTT assay; type: functional; details: 144 h
A498 [21] = test: Ratio of FK228 LC50 to compound LC50 for human A498 cells; type: functional
NCI-H322M [22] = test: Ratio of FK228 TGI to compound TGI for human NCI-H322M cells; type: functional
COLO 205 [23] = test: Ratio of FK228 TGI to compound TGI for human COLO205 cells; type: functional
OVCAR-5 = test: Antitumor activity against human OVCAR5 cells implanted subcutaneously in mouse assessed as inhibition of tumor cell growth at 1.6 to 2.4 mg/kg, ip administered on day 1 to 4 measured on day 5 by hollow fiber assay; type: functional; in short: as §1
MDA-MB-231 [24] = test: Cytotoxicity against human MDA-MB-231 cells after 6 days by MTT assay; type: functional; details: MDA-MB-231, 144 h
UACC-257 [25] = test: Ratio of FK228 TGI to compound TGI for human UACC257 cells; type: functional
U-251 [26] = test: Ratio of FK228 LC50 to compound LC50 for human U251 cells; type: functional
SF-295 [27] = test: Antitumor activity against human SF295 cells implanted subcutaneously in mouse assessed as inhibition of tumor cell growth at 1.6 to 2.4 mg/kg, ip administered on day 1 to 4 measured on day 5 by hollow fiber assay; type: functional; in short: as §1
NCI-H23 = test: Antitumor activity against human NCI-H23 cells implanted subcutaneously in mouse assessed as inhibition of tumor cell growth at 1.6 to 2.4 mg/kg, ip administered on day 1 to 4 measured on day 5 by hollow fiber assay; type: functional; in short: as §1
NCI-H522 = test: Antitumor activity against human NCI-H522 cells implanted subcutaneously in mouse assessed as inhibition of tumor cell growth at 1.6 to 2.4 mg/kg, ip administered on day 1 to 4 measured on day 5 by hollow fiber assay; type: functional; in short: as §1
CAKI-1 [28] = test: Cytotoxicity against human Caki1 cells after 6 days by MTT assay; type: functional; details: CAKI-1, 144 h
ACHN [29] = test: Cytotoxicity against human ACHN cells after 6 days by MTT assay; type: functional; details: 144 h
UACC-62 = test: Antitumor activity against human UACC62 cells implanted subcutaneously in mouse assessed as inhibition of tumor cell growth at 1.6 to 2.4 mg/kg, ip administered on day 1 to 4 measured on day 5 by hollow fiber assay; type: functional; in short: as §1
[30] = Antitumor activity against human […] cells implanted subcutaneously in mouse assessed as inhibition of tumor cell growth at 1.6 to 2.4 mg/kg, ip administered on day 1 to 4 measured on day 5 by hollow fiber assay; type: functional; in short: as §1
LOX IMVI = test: Antitumor activity against human LOXIMVI cells implanted subcutaneously in mouse assessed as inhibition of tumor cell growth at 1.6 to 2.4 mg/kg, ip administered on day 1 to 4 measured on day 5 by hollow fiber assay; type: functional; in short: as §1
UACC-257 [31] = test: Cytotoxicity against human UACC257 cells after 6 days by MTT assay; type: functional; details: UACC-257, 144 h
[32] = biological target: Histone deacetylase 4 (Homo sapiens) (UniProt P56524); test: Inhibition of human HDAC4 assessed as deacetylated substrate level using RHKAcKAc as substrate by fluorometric analysis
Sequence of Histone deacetylase 4 (Homo sapiens) (P56524 whole entry): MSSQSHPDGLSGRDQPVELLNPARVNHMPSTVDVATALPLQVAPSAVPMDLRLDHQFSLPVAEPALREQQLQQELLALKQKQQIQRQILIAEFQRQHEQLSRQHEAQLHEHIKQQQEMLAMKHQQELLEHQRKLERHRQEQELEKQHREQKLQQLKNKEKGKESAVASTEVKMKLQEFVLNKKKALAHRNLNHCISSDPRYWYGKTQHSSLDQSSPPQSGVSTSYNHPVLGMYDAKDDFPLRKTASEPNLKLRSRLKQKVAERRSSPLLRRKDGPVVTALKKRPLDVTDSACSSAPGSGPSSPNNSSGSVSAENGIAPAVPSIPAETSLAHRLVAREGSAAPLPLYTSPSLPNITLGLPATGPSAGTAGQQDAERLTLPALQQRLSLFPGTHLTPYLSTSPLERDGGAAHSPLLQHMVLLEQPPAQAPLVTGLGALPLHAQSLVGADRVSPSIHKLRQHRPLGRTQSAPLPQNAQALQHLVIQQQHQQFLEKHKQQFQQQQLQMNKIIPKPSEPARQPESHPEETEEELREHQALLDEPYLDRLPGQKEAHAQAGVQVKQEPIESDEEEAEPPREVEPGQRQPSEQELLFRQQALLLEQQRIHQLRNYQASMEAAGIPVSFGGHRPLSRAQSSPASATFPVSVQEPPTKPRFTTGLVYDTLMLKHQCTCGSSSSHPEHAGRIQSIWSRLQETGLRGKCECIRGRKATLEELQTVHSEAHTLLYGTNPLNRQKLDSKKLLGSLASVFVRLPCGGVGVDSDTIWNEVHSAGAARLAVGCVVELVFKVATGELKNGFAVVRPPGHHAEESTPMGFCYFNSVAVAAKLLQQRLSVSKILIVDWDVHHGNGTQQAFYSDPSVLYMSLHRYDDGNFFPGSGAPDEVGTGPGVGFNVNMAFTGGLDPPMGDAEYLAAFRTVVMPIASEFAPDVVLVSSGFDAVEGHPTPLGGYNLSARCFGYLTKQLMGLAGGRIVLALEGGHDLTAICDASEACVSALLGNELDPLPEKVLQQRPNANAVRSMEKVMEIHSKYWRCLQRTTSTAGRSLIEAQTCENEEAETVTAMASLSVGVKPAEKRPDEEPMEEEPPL
In short: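 Recombinant human HDAC4 with fluorogenic p53 379–382 peptide RHKAcKAc as substrate. Compound tested at 10 doses in duplicate, 3-fold serial dilution from 20 µM. Two steps: incubation with substrate, then digestion with a developing mixture. Fluorescence read at 360 nm excitation / 460 nm emission, proportional to deacetylated substrate.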

MDA-MB-468 [33] = test: Cytotoxicity against human MDA-MB-468 cells after 6 days by MTT assay; type: functional; details: MDA-MB-468, 144 h
SN12C [34] = test: Ratio of FK228 TGI to compound TGI for human SN12C cells; type: functional
SF-295 [35] = test: Ratio of FK228 TGI to compound TGI for human SF295 cells; type: functional
UO-31 [36] = test: Cytotoxicity against human UO31 cells after 6 days by MTT assay; type: functional; details: UO-31, 144 h
RXF 393 [37] = test: Cytotoxicity against human RXF393 cells after 6 days by MTT assay; type: functional; details: RXF 393, 144 h
NCI = test: Cytotoxicity against human NCI60 cells after 6 days by MTT assay; type: functional; details: 144 h
MDA-MB-231 [38] = test: Antitumor activity against human MDA-MB-231 cells implanted subcutaneously in mouse assessed as inhibition of tumor cell growth at 1.6 to 2.4 mg/kg, ip administered on day 1 to 4 measured on day 5 by hollow fiber assay; type: functional; in short: as §1
[39] = read-out: LC50 (the source's name)

CC[C@H](C)[C@H]1NC(=O)[C@H]2CSSCC/C=C/[C@H](CC(=O)N[C@H](CC[S+](C)[O-])C(=O)N2)OC(=O)C[C@@H]1O (stereo partly specified) [SPIRUCHOSTATIN C]
TGI (NCI-H322M [1]): 100 nM | Ratio (CAKI-1 [2]): 2.1 | Ratio (RXF 393 [3]): 1.8 | Ratio (A498 [4]): 2.4 | T/C (MDA-MB-435): >50% | inhibition [5]: Active | Ratio (MDA-MB-468 [6]): 3.9 | Ratio (RXF 393 [7]): 3.8 | Ratio (UO-31 [8]): 4.9 | TGI (COLO 205 [9]): 8 nM | CC50 (COLO 205 [9]; [39]): 15 nM | Ratio (MDA-MB-231 [10]): 2.4 | Ratio (U-251 [11]): 2.7 | inhibition [12]: Active | TGI (SF-295 [13]): 110 nM | T/C (SW-620): >50% | Ratio (ACHN [14]): 4 | TGI (U-251 [15]): 12 nM | CC50 (U-251 [15]; [39]): 37 nM | TGI (A498 [16]): 12 nM | CC50 (A498 [16]; [39]): 55 nM | T/C (COLO 205 [17]): >50% | Ratio (COLO 205 [18]): 6 | T/C (U-251 [19]): >50% | TGI (SN12C [20]): 160 nM | Ratio (A498 [21]): 3.6 | Ratio (NCI-H322M [22]): 2.3 | Ratio (COLO 205 [23]): 3.8 | T/C (OVCAR-5): >50% | TGI (MDA-MB-231 [24]): 150 nM | Ratio (UACC-257 [25]): 2.9 | Ratio (U-251 [26]): 3.6 | T/C (SF-295 [27]): >50% | T/C (NCI-H23): >50% | T/C (NCI-H522): >50% | TGI (CAKI-1 [28]): 880 nM | TGI (ACHN [29]): 180 nM | T/C (UACC-62): >50% | T/C [30]: >50% | T/C (LOX IMVI): >50% | TGI (UACC-257 [31]): 33 nM | inhibition [32]: Active | TGI (MDA-MB-468 [33]): 23 nM | Ratio (SN12C [34]): 2.1 | Ratio (SF-295 [35]): 2.3 | TGI (UO-31 [36]): 320 nM | TGI (RXF 393 [37]): 16 nM | CC50 (RXF 393 [37]; [39]): 170 nM | TGI (NCI): 830 nM | CC50 (NCI; [39]): 7700 nM | T/C (MDA-MB-231 [38]): >50%
